# Source: PubChem BioAssay
# Sampled rows, rich in hits. Any-hit rate of the full collection: about 2.1%.
# MT stabilizer: microtubule stabilizers in HeLa cells | actives 0.83% (n = 200,000) | HeLa tubulin immunostaining HCS, 24 h; share of cells brighter than vehicle mean+2SD | % tubulin-high responders, % at 10 µM;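 active = plate Z-score above 3 for both tubulin-high and condensed-nucleus cell shares, with cell loss under 80%, at 10 µM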;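 note: anti alpha tubulin signal scored within the nucleus-defined area of each cell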
# KLF5 inhibitor: inhibitors of KLF5 expression. DLD-1 KLF5 promoter-luciferase reporter, luminescence. inhibition, % at 5 µM. actives 0.23% (n = 290,000);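 active = inhibition above a per-plate limit of that plate's mean compound inhibition plus 3 SD, cut at about 60% in these data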;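 note: higher means less KLF5 promoter-driven luciferase light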
# b-catenin transl: modulators of beta-catenin nuclear translocation; HeLa beta-catenin nuclear translocation, immunofluorescence imaging; nuclear translocation activity, % at 5 µM; actives 0.3% (n = 190,000); AID 1665;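 active = nuclear translocation activity above 50% at 5 µM, with a well cell count of 50 or more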;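 note: per-cell ratio of nuclear to cytoplasmic median beta-catenin stain intensity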
#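 test system = HeLa cells, endogenous beta-catenin | dosing = single 5 µM dose plus 0.02–20 µM confirmation series | times = compound treatment 24 h, 37°C, 5% CO2 | technique = beta-catenin immunofluorescence imaging with DAPI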
# Ba/F3 V617F tox: loss of viability in JAK2V617F-driven Ba/F3 cells; actives 1.1% (n = 220,000); Ba/F3 EpoR-JAK2V617F viability, ATP luminescence; inhibition, % at 5.6 µM; AID 1446;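 active = inhibition above the campaign mean plus 3 SD over all tested compounds, cut at about 24% in these data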;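 note: cytokine-independent growth of Ba/F3 cells driven by EpoR plus mutant JAK2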
# IEC-6 cytotox: counter-screen for KLF5 inhibitors: cytotoxicity in IEC-6 cells. IEC-6 cytotoxicity, luminescence viability. inhibition, % at 5 µM. actives 0.78% (n = 290,000). AID 1825; in the data active = inhibition above about 22%
# BaF3 tox: counter-screen for JAK2V617F inhibitors: parental Ba/F3 viability inhibitors; inhibition, % at 5.6 µM; CellTiter-Glo ATP luminescence; actives 1.1% (n = 220,000);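 active = inhibition above a per-campaign cutoff, the mean inhibition of all tested compounds plus 3 SD, cut at about 27% in these data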
# BaF3 tox 2: counter-screen for JAK2V617F inhibitors: parental Ba/F3 viability inhibitors; shares compounds with Ba/F3 V617F tox; CellTiter-Glo luminescence; cells kept alive by added IL-3; inhibition, % at 5.6 µM; actives 31% (n = 580); AID 1520;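 active = cell growth inhibition above the hit limit set in the earlier mutant JAK2 cell screen, cut at about 27% in these data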
# JAK2V617F conf: confirmation: loss of viability in JAK2V617F-dependent Ba/F3 cells; Ba/F3 EpoR-JAK2V617F viability, CellTiter-Glo luminescence; inhibition, % at 5.6 µM; shares compounds with Ba/F3 V617F tox; actives 66% (n = 580);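 active = mean inhibition above the hit cutoff derived in the earlier primary screen, cut at about 25% in these data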;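 note: higher means lower luminescence from reduced cell ATP and viability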
# A number is an active result; n = inactive; x = no result given.
SMILES,MT stabilizer,KLF5 inhibitor,b-catenin transl,Ba/F3 V617F tox,IEC-6 cytotox,BaF3 tox,BaF3 tox 2,JAK2V617F conf
COc1ccc(C(=O)/C=C/Nc2ccc(S(=O)(=O)Nc3cccc(C(C)=O)c3)cc2)cc1,n,n,n,31,n,n,n,30
O=C(N/N=C/c1ccncc1)c1cc(C2CC2)nc2ccccc12,x,n,x,x,n,x,x,x
C=CCOC(=O)C1=C(C)NC(SCC)=C(C#N)C1c1ccc(Cl)cc1 (centres undefined),n,n,n,41,n,n,n,29
COc1cccc(/C=N/NC(=O)c2[nH]c(C)c(C(=O)N/N=C/c3cccc(OC)c3O)c2C)c1O,n,n,n,42,n,n,n,70
O=S(=O)(Nc1cccc(C(F)(F)F)c1)c1cnc[nH]1,n,n,n,n,n,n,x,x
c1ccc(-c2nc(-c3ccccn3)no2)cc1,n,n,n,25,n,n,29,n
CCC(C)OC(=O)C1=C(C)NC(=O)CC1c1ccccc1OC (centres undefined),n,n,n,n,n,n,x,x
NC(=O)[C@H]1CC2(CC(c3cccc(NC(=O)COc4ccc(Cl)cc4)c3)=NO2)CN1C(=O)C(c1ccccc1)c1ccccc1 (some centres undefined),x,x,n,x,x,x,x,x
CSc1nc(SCC(=O)NCc2ccco2)c2c3c(sc2n1)COC(C)(C)C3,35,n,n,n,n,n,x,x
COc1ccc(C/C(C)=N/NC(=O)c2cccnc2)cc1,n,n,n,n,n,n,x,x
CN(Cc1ccccc1)C(=O)COC(=O)c1ccc(Cl)c(N)c1,n,n,n,94.0,n,n,n,n
C=CCn1c(SCc2csc(C)n2)nc2sc3c(c2c1=O)CCC(C)C3 (centres undefined),26,n,n,n,n,n,x,x
Cc1ccccc1-c1nn(-c2ccc(F)cc2F)cc1CNCCCN(C)C,n,n,n,26.1,n,n,n,n
O=C(Nc1cccc(C(=O)Nc2ccc(Cl)cn2)c1)c1ccccc1,x,n,x,x,n,x,x,x
O=C(O)c1ccc(N/N=C/c2ccc(-c3ccc(Cl)cc3Cl)o2)cc1,x,n,n,30,n,n,45,33
Cc1[nH]c(=O)c(C#N)c2c1CSC(C)(C)C2,n,n,x,n,n,n,x,x
COC(=O)c1ccc(NC(=O)CSc2ccc(-c3ccccn3)nn2)cc1,x,n,x,x,n,x,x,x
COc1cccc(F)c1C(C[N+](=O)[O-])c1c(N)n(C)c(=O)n(C)c1=O (centres undefined),x,n,n,63,n,n,n,92
COc1ccc(NS(=O)(=O)c2ccc(N3CCOCC3)c(NC(=O)c3cccc(F)c3)c2)cc1,n,n,n,30,n,41,x,x
O=C1CN(C(=O)c2ccccc2)c2ccccc2N1,n,n,x,n,n,n,x,x
COC(=O)c1c(-c2ccc(C)cc2)csc1NC(=O)Cc1ccc(OC)c(OC)c1,n,n,x,n,n,n,x,x
COCCCN=C1NN=C(c2cc(C)n(Cc3ccco3)c2C)CS1,14,n,x,79,n,n,78,97
Cc1c(C#N)c(NC(=O)CCl)n(Cc2ccccc2)c1C,11,n,n,31,n,n,48,98
COc1cccc(C(C(=O)NC2CCCCC2)N(C(=O)c2ccco2)c2ccc(-n3cnnn3)c(C)c2)c1 (centres undefined),n,n,n,n,n,n,x,x
Oc1ccc(-c2csc(Nc3ncccn3)n2)cc1O,n,n,n,37,n,n,28,91
SMILES,MT stabilizer,KLF5 inhibitor,b-catenin transl,Ba/F3 V617F tox,IEC-6 cytotox,BaF3 tox,BaF3 tox 2,JAK2V617F conf
COc1ccc(C2C(CC(=O)O)=C(O)C(=O)N2c2ccccc2)cc1 (centres undefined),n,n,n,n,n,n,x,x
Cc1cccc(NC(=O)c2ccccc2O)c1C,n,n,n,n,n,n,x,x
CC(C)Oc1ccc(Cc2cnc(N)nc2N)cc1,n,n,n,n,n,n,x,x
CCOC(=O)C1(Cc2ccccc2C(F)(F)F)CCN(C2CCN(C(C)C)CC2)CC1,n,n,n,73,n,n,n,42
Cc1c(N=Nc2c(-c3ccc([N+](=O)[O-])cc3)[nH]n(C(N)=S)c2=O)cccc1[N+](=O)[O-],n,n,n,n,n,n,x,x
COc1ccc2nc(NC(=O)CN3CCOCC3)sc2c1,n,n,n,82.7,n,n,n,n
CCOC(=O)c1c(NC(=O)/C=C/C(=O)O)sc(C)c1-c1ccc(C(C)(C)C)cc1,n,n,n,28,n,n,n,43
Cc1c(C#N)c(NC(=O)CCl)n(Cc2ccc(F)cc2)c1C,n,n,n,n,n,n,x,x
COc1ccc(C(=O)NCc2nnc(SCC(=O)N3CCc4ccccc43)n2CCc2ccccc2)cc1,n,n,n,n,n,n,x,x
COc1ccc(C2(c3ccc(OC)cc3)NC(=O)NC2=O)cc1,x,n,x,x,n,x,x,x
CCCc1ccc(C(=O)NNc2ccc(F)cc2)cc1,x,n,n,93,n,n,n,n
C=CCn1c(Cc2csc(N)n2)nnc1SCC(=O)OCC,n,n,n,n,n,n,x,x
CCCc1nc2n[nH]c(N)c2c2c1CCCC2,n,n,n,25,n,n,n,39
OCC1CCCC(n2cnc3c(=S)nc[nH]c32)O1 (centres undefined),x,n,n,24,n,n,n,n
CN(C)c1nc(N2CCN(c3ccc(F)cc3)CC2)c(C#N)c(=O)o1,n,n,n,28,n,n,n,n
Cc1ccc(S(=O)(=O)NC(c2ccccc2)C(C)C(=O)n2nc(C)cc2C)cc1 (centres undefined),n,n,x,64,n,n,n,n
CC(C)c1nnc(NC(=O)c2nc(S(=O)(=O)Cc3ccc(F)cc3)ncc2Cl)s1,x,n,x,x,n,x,x,x
CCC(C)n1ncn(-c2ccc(N3CCN(c4ccc(O)cc4)CC3)cc2)c1=O (centres undefined),n,n,n,33,n,n,59,48
O=C(CSS(=O)(=O)O)N1CCN(C(=O)c2ccoc2)CC1,x,n,x,x,n,x,x,x
Cc1ccccc1CN1C(=O)CSc2ccc(C(=O)N3CCOCC3)cc21,38,n,x,33,n,n,n,n
CCCCn1c(SCC(=O)c2ccc(O)c(O)c2)nc2ccsc2c1=O,n,n,n,40,n,n,32,88
COc1cc(-c2noc(C)c2C#CC2(O)CCCCC2)cc(OC)c1OC,x,n,x,x,n,x,x,x
NC(=S)NN=C(Cc1ccccc1)Cc1ccccc1,n,n,n,44.7,n,n,49.8,60.3
NC1=NC2(CCCCC2)N(c2ccc(F)cc2)C(N)=N1,n,n,n,24,n,n,n,33
O=c1[nH]c2ccc(N/C(=N/S(=O)(=O)c3ccccc3)c3ccccc3)cc2[nH]1,n,n,n,29,n,n,n,n
COc1ccc(OC)c(NS(=O)(=O)c2ccc(SC)cc2)c1,n,n,n,30,n,n,n,70
CCN1CCN(c2nc3c(C)cccn3c(=O)c2/C=C(\C#N)C(=O)NCCOC)CC1,x,n,x,x,n,x,x,x
O=C(NCc1ccccc1)NCc1cccs1,n,n,n,n,n,n,x,x
